According to ChEMBL document CHEMBL1932930, “Synthesis and biological assessment of novel 2-thiazolylhydrazones and computational analysis of their recognition by monoamine oxidase B” (Eur J Med Chem, 2012):

Tests used:
[1] = substrate: NCCc1ccc(O)cc1; experiment: Activity of human recombinant MAO-A expressed in baculovirus infected BTI-TN-5B1-4 insect cells assessed as hydrogen peroxide production after 15 mins by fluorimetric method
Outline: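 Microsomal hMAO-A (specific activity 150 nmol p-tyramine/min/mg protein), dosed to oxidize 165 pmol p-tyramine/min in controls. It was preincubated 15 min at 37 °C in 0.05 M sodium phosphate pH 7.4 with test drug, then started with 1 mM p-tyramine (final). H2O2 was read as Amplex Red/peroxidase resorufin fluorescence (ex 545/em 590) over 15 min at 37 °C, in the dark.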

[2] = substrate: NCCc1ccc(O)cc1; experiment: Activity of human recombinant MAO-B expressed in baculovirus infected BTI-TN-5B1-4 insect cells assessed as hydrogen peroxide production after 15 mins by fluorimetric method
Outline: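 Microsomal hMAO-B (specific activity 22 nmol p-tyramine/min/mg protein), adjusted to oxidize 165 pmol p-tyramine/min in controls. It was preincubated 15 min at 37 °C with drug in 0.05 M sodium phosphate pH 7.4, then started with 1 mM p-tyramine (final). Resorufin fluorescence (ex 545/em 590) from Amplex Red/peroxidase was read over 15 min at 37 °C, in the dark. Controls used DMSO vehicle.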

Protein | Km [1] | Vmax [1] | Km [2] | Vmax [2]
Amine oxidase [flavin-containing] A (Homo sapiens) (protein) MENQEKASIAGHMFDVVVIGGGISGLSAAKLLTEYGVSVLVLEARDRVGGRTYTIRNEHVDYVDVGGAYVGPTQNRILRLSKELGIETYKVNVSERLVQYVKGKTYPFRGAFPPVWNPIAYLDYNNLWRTIDNMGKEIPTDAPWEAQHADKWDKMTMKELIDKICWTKTARRFAYLFVNINVTSEPHEVSALWFLWYVKQCGGTTRIFSVTNGGQERKFVGGSGQVSERIMDLLGDQVKLNHPVTHVDQSSDNIIIETLNHEHYECKYVINAIPPTLTAKIHFRPELPAERNQLIQRLPMGAVIKCMMYYKEAFWKKKDYCGCMIIEDEDAPISITLDDTKPDGSLPAIMGFILARKADRLAKLHKEIRKKKICELYAKVLGSQEALHPVHYEEKNWCEEQYSGGCYTAYFPPGIMTQYGRVIRQPVGRIFFAGTETATKWSGYMEGAVEAGERAAREVLNGLGKVTEKDIWVQEPESKDVPAVEITHTFWERNLPSVSGLLKIIGFSTSVTALGFVLYKYKLLPRS | 514 µM | 0.301 µmol/min/mg |  | 
Amine oxidase [flavin-containing] B (Homo sapiens) (protein) MSNKCDVVVVGGGISGMAAAKLLHDSGLNVVVLEARDRVGGRTYTLRNQKVKYVDLGGSYVGPTQNRILRLAKELGLETYKVNEVERLIHHVKGKSYPFRGPFPPVWNPITYLDHNNFWRTMDDMGREIPSDAPWKAPLAEEWDNMTMKELLDKLCWTESAKQLATLFVNLCVTAETHEVSALWFLWYVKQCGGTTRIISTTNGGQERKFVGGSGQVSERIMDLLGDRVKLERPVIYIDQTRENVLVETLNHEMYEAKYVISAIPPTLGMKIHFNPPLPMMRNQMITRVPLGSVIKCIVYYKEPFWRKKDYCGTMIIDGEEAPVAYTLDDTKPEGNYAAIMGFILAHKARKLARLTKEERLKKLCELYAKVLGSLEALEPVHYEEKNWCEEQYSGGCYTTYFPPGILTQYGRVLRQPVDRIYFAGTETATHWSGYMEGAVEAGERAAREILHAMGKIPEDEIWQSEPESVDVPAQPITTTFLERHLPSVPGLLRLIGLTTIFSATALGFLAHKRGLLVRV |  |  | 105 µM | 0.0289 µmol/min/mg
